Measured values: PMC7261596 (Journal of the American Chemical Society, 2019)

What was measured:
[1] = biological target: T1, ULK4 (Homo sapiens, UniProt Q96C45); experiment: Mant-ADP FRET nucleotide binding / displacement assay; conditions: competition with a fixed concentration of Mant-ADP
[2] = biological target: T1, ULK4; experiment: ADP-Biotin labelling assay detected by Western blot; format: binding; conditions: single concentration 25 μM; ratio of Streptavidin signal to His signal
Procedure, shortened: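 ULK4 incubated with the nucleotide analog ADP-Biotin, which biotin-labels the kinase only when bound. Biotinylated protein detected by Western blot. Test compounds, hits confirmed from a Mant-ADP displacement screen and dose response, tested at 25 μM, with competing nucleotides also at 25 μM. Mutant ULK4 forms also assayed for ADP-Biotin binding.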

T1 sequence (Q96C45 4-280 limits assumed): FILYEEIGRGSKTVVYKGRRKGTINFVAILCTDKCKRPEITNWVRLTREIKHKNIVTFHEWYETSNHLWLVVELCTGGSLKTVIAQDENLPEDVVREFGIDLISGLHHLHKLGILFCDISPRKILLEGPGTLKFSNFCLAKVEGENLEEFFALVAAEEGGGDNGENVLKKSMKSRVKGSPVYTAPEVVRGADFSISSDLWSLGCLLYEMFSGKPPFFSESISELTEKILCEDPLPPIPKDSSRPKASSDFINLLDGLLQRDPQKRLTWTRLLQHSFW

inhibition of ADP-Biotin binding to ULK4 (relative potency) [2]	Structure (SMILES)	Ki ([1]; With Mg) [µM]	Ki ([1]; Without Mg) [µM]
–	Nc1ncnc2c1ncn2[C@@H]1O[C@H](COP(=O)(O)OP(=O)(O)O)[C@@H](O)[C@H]1O [ADP]	37	6.05
–	Nc1ncnc2c1ncn2[C@@H]1O[C@H](COP(=O)(O)OP(=O)(O)OP(=O)(O)O)[C@@H](O)[C@H]1O [ATP]	4.67	0.306
most potent ULK4 binders	COc1cc(Nc2ncc(F)c(Nc3ccc4c(n3)N(COP(=O)(O)O)C(=O)C(C)(C)O4)n2)cc(OC)c1OC [R788]	–	–
most potent ULK4 binders	CNC(=O)c1nn(C)c2c1C(C)(C)Cc1cnc(Nc3ccc(N4CCN(C)CC4)cc3)nc1-2 [PHA-848125]	–	–
